The test system of series [1] is Line 1 (L1) tau transgenic mice. Kind of series: Problem-solving task in the water maze. In kind it is in vivo, mouse. Put shortly: (§1)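 Mice aged 5 months (L1 and WT) received 15 or 45 mg/kg by oral gavage for 5 weeks (Monday–Friday), with dosing continued during testing 1 h before the first trial. Cued training lasted 4 days at 4 trials/day in a 1.5 m pool with water at 21±1°C, curtains drawn and a flagged platform moved daily among 20 sites. Each trial allowed 60 s, with a 2 s stay and a 10-min intertrial interval. Path length and swim speed were video-tracked.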

Series [2] deals with wild-type (WT) control mice. Kind of series: Visible platform task in the water maze, WT mice. In kind it is in vivo, mouse. The method, boiled down: as §1
The nature of series [3]: Body weight over 8 weeks of oral treatment, L1 and WT mice. In kind it is in vivo, mouse. Conditions: over 8 weeks of oral administration; identical in WT and L1 cohorts; drug exposure did not differ from vehicle.
The target in series [4] is aggregated tau in Line 1 (Homo sapiens, UniProt P10636). In words: Immunohistochemical counts of tau-reactive neurons. The series is classed as in vivo, mouse. Conditions: L1 mice, 45 mg/kg oral, 19 days. Put shortly:
(§2)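 Separate histology cohorts were killed by Euthatal overdose 1 h after the last dose. Brains were removed, paraformaldehyde-fixed and paraffin-embedded. Sixteen 3-μm sections per brain were stained together with WT, L1 and L66 controls, using mAb 7/51 (hybridoma supernatant 1:300) with HRP anti-mouse detection and haematoxylin counterstain. Tau-reactive neurons were counted by region, expressed as ln(count+1) and as percentage reduction versus zero dose.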

The target in series [5] is aggregated tau in L66 (Homo sapiens, UniProt P10636, G652D/P618S). In words: Immunohistochemical counts of tau-reactive neurons. The series is classed as in vivo, mouse. As to conditions: L66 heterozygous, 8–9 months, MTC 45 mg/kg (35.1 mg MT/kg), 3 weeks. Put shortly: as §2
In series [6] the test system is Line 66 (L66) tau transgenic mice. Kind of series: RotaRod motor performance and motor learning, L66 mice. In kind it is in vivo, mouse. Put shortly: (§3)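 On a four-lane rat RotaRod, pretreatment trials in week 1 were used for cohort matching. Mice then received 2 weeks of daily oral dosing (Monday–Sunday, 08.00–10.00 h): L66 at 5, 15 or 45 mg/kg, WT at 45 mg/kg only. Post-treatment training in week 4 continued dosing 1 h before the first trial. Time to fall was recorded over 12 trials. Learning was scored as trial 12 minus trial 1, and memory as pretreatment versus post-treatment trial 1.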
(In general: In the rotarod test animals must keep their balance on a rotating rod.)

Series [7] concerns wild-type (WT) control mice. Kind of series: RotaRod motor performance, WT mice. In kind it is in vivo, mouse. Conditions: 45 mg/kg oral. The method, boiled down: as §3
Series [8] is described as follows: Measurement of methylthioninium levels in the brain of L66 mice. The series is classed as in vivo, mouse.
Series [9] in a line: Body weight during 19-day treatment, L66 and WT mice. The series is classed as in vivo, mouse. Conditions: 5–45 mg/kg oral, 19 days, LMTX in this case LMTB.
Series [10] relates to L1 mice. Kind of series: Behavioural reactions observed on treatment, L1 histology cohorts. In kind it is in vivo, mouse. Conditions: 75 mg/kg oral, transient.
The test system of series [11] is Alzheimer's disease patients. Conditions: AD of mild or moderate severity, 24 weeks; ref Wischik et al., 2015; cited from earlier work.
For series [12], the system named is mitochondrial β-oxidation. As to conditions: ref Visarius et al., 1997; cited from earlier work.

Results on one substance are retold here after PMC4416029 (Behavioural Pharmacology, 2015).

aggregated tau in L66, sequence (P10636 1-441 isoform P10636-8 P301S/G335D): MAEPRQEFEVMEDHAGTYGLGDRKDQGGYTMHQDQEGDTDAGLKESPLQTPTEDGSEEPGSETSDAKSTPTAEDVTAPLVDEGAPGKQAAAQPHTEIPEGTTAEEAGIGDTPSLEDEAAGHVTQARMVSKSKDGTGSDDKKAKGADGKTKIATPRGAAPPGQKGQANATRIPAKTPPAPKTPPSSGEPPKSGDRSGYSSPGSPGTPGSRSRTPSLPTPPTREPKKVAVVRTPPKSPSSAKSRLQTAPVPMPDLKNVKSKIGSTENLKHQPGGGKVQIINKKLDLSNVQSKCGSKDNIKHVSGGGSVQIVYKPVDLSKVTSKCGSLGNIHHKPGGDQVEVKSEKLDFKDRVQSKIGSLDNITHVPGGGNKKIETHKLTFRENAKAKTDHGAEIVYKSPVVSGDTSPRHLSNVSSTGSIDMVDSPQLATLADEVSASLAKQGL
aggregated tau in Line 1, sequence (P10636 613-707): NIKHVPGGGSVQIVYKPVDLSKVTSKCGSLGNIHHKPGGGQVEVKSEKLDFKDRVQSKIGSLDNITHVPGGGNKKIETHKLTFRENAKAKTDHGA

Consider “3,7-bis(dimethylamino)phenothiazin-5-ylium chloride [MTC]”, for which the “effect on swim speed” value in series [1] (L1 and WT mice, 15 and 45 mg/kg oral, visible platform task) is listed as “did not alter the velocity”. Moreover, the “effect on mean number of trials to criterion (three spatial problems)” value in series [1] (L1 mice, 15 mg/kg oral) is given as “longer training required to meet criterion”; in series [1] (L1 mice, 45 mg/kg oral), “impairment was reversed”. Moreover, the “effect on path length to visible platform” value is “No drug effect” in [1] (L1 mice, 15 and 45 mg/kg oral, 4 days cued training); “improvement” in series [2] (15 mg/kg oral); “did not differ from controls” in series [2] (45 mg/kg oral). In addition, the “dose required to produce benefit in spatial problem-solving water maze task” value in series [1] (L1 mice, oral, 8 weeks, dose as weight of compound) stood at 45 mg/kg. Moreover, in series [3], the weight loss is on record as 15–20%. Moreover, in series [4], the “reduction in tau-reactive neurons, subiculum” value came out at 83%. Moreover, the “percentage reduction in counts compared with zero dose, mean over region” value in series [5] stood at 44%. In addition, the figures for the “effect on post-treatment RotaRod performance vs vehicle” value in [6] (5 mg/kg oral), in series [6] (15 mg/kg oral) and in [7] were “significant benefit”, “significant benefit” and “did not affect the performance”, respectively. Moreover, the “effect on motor learning (difference between trial 1 and trial 12)” value in [6] (all doses (5, 15, 45 mg/kg)) is “full recovery of motor learning”. The “lowest effective dose, correction of motor learning on RotaRod” value in series [6] (oral, 19 days (5 mg/kg of compound)) amounted to 4 mg MT/kg. For the same substance, the “brain MT concentration with evidence of plateauing of RotaRod performance” value in [8] (5 or 15 mg/kg, LMTX in this case LMTB) was found to be 0.6 mmol/L. Moreover, the “mean brain concentration of total MT” value in [8] (lowest effective dose (4 mg MT/kg), oral) was found to be 150 ± 10 nM. The “effect on body weight compared with vehicle controls” value in [9] is on record as “dose-dependent weight loss”. In [10], the behavioural reactions entry is on record as “hunched posture, low activity, piloerection”. Moreover, in series [11], the “minimum effective dose at clinical and molecular imaging endpoints” value is given as 138 mg MT/day. Besides, the “concentration for enhancement of mitochondrial β-oxidation” value in [12] was 0.3 µmol/L.
